This note sets out measurements from ChEMBL document CHEMBL4513216, “Probing the Open Global Health Chemical Diversity Library for Multistage-Active Starting Points for Next-Generation Antimalarials” (ACS Infect Dis, 2020).

The structures appear in SMILES notation.

The data set in a line: Toxicity liver stage against HepG2, at 10uM. In kind it is cell-based. On the set-up: test concentration 10 uM, cell line HepG2-A16-CD81EGFP. The settings on record: human, HepG2-A16-CD81EGFP cells; read-out: INHIBITION
The method in brief: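 Uninfected HepG2-A16-CD81EGFP cells, 3 × 10^3 per well, 1536-well, plated on prespotted compound at 10 μM final, parasite-free screening media added to match infected plates; puromycin 10 μM positive, DMSO 0.5% negative; run in parallel with 48 h PbLuc assay at 37 °C, 5% CO2; viability by CellTiter-Glo luminescence, normalized to controls.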

In the case of `CCN1CCN(C(=O)c2cc(-c3ccc(C)o3)n[nH]2)[C@H]2CS(=O)(=O)C[C@H]21`, the cytotoxicity at 10 µM is -4.25%.
For `CCOC(=O)c1coc(N2CCC(C(O)CC(C)C)CC2)n1` (configuration not stated), the cytotoxicity at 10 µM amounted to 5.78%.
With `COCCN1CCN(Cc2noc(C3CC3)n2)CC1C` (configuration not stated), the cytotoxicity at 10 µM stood at 1.43%.
In the case of `Cc1cc(NC(=O)N2CCCC2C(=O)NC2CC2)c2ncccc2c1` (configuration not stated), the cytotoxicity at 10 µM was -2.43%.
For the compound `CCOc1ccc(Cl)c(C(=O)N2CCCSCC2)n1`, the cytotoxicity at 10 µM is -4.03%.
As to `CN(C)CCN1CCC2(CCN(C(=O)c3cccnc3)CC2)C1=O`, the cytotoxicity at 10 µM was determined as 2.61%.
As to `CC(=O)N(C)Cc1cccc(NC(=O)CCCc2nc(C(C)C)no2)c1`, the cytotoxicity at 10 µM is -2.07%.
With `CC(C)n1cnc(C2CN(C)c3ccc(C(=O)NCC4CC4)cc32)n1` (configuration not stated), the cytotoxicity at 10 µM is -2.19%.
In the case of `Cc1cc(Cn2cncc(Br)c2=O)on1`, the cytotoxicity at 10 µM was 15.2%.
For the compound `CN1C(=O)c2cccc(NC(=O)c3ccc4c(c3)OCCO4)c2C1=O`, the cytotoxicity at 10 µM came out at 4.02%.
For `CCc1nc(N2CCC3(CC2)[C@H](O)C[C@@H]3O)ncc1C`, the cytotoxicity at 10 µM was determined as 6.02%.
For the compound `Cc1cccc2sc(NC(=O)CN3CCC(C)CC3)nc12`, the cytotoxicity at 10 µM stood at 2.89%.
As for `O=C(NCc1ccc2c(c1)CCCO2)C1CNCCO1` (configuration not stated), the cytotoxicity at 10 µM is -7.49%.
As for `CC(C)CS(=O)(=O)CCNC(=O)Nc1cccc2ncccc12`, the cytotoxicity at 10 µM was -11%.
Next, `COc1cc(C(=O)N2CCC3(CC2)Nc2ccccc2NC3=O)ccn1`: 0.701%; `Cc1ncc(-c2ccnc(N3CCN(C)CC3)n2)c(-c2cccnc2)n1`: 4.36%; `CN(C)C(=O)N1CCN(C(=O)Nc2nc(-c3ccccc3)ns2)CC1`: -136%.
Turning to `CC(C)CN1Cc2c(C(=O)NC3CC3)ncn2-c2ccccc2S1(=O)=O`, the cytotoxicity at 10 µM is -77.6%.
Turning to `COc1ccc(CNC(=O)N2CCC(Cc3cnn(C)c3)C2)cc1C` (configuration not stated), the cytotoxicity at 10 µM was -9.52%.
Consider `N#Cc1ccc(F)cc1Cn1cnc(C2CCC2)cc1=O`, for which the cytotoxicity at 10 µM was 15.4%.
With `CCCc1cc(=O)[nH]c(SCc2ccccn2)n1` the figure was -3.53%; with `COc1ccc2c(c1)CCCN2C(=O)c1cccc(N(C)C)c1`, 62.8%.
For the compound `O=C1CO[C@H]2CN(Cc3c[nH]c4ccccc34)C[C@H]2N1`, the cytotoxicity at 10 µM amounted to 1.61%.
Regarding `Cc1ccc(CN2CC[C@@H]3[C@@H](CO[C@H]3CN3CCN(C)CC3)C2)s1`, the cytotoxicity at 10 µM was determined as 7.57%.
Next, `CSCC(=O)N1CCc2nc(C)nc(NCc3ccccc3)c2CC1`: 1.69%; `c1coc(-c2nc(CN3CCCC(Cn4cncn4)C3)cs2)c1` (configuration not stated): -12%; `COC(=O)CCNC(=O)c1cccc(C(=O)N(C)c2ccccc2)c1`: -2.69%.
On to `COc1ncc(C(=O)N2CCC3(CC2)C(=O)Nc2ccccc23)cn1`, for which the cytotoxicity at 10 µM was -140%.
For `CC(CN1CCOCC1)NC(=O)N1CCCC1` (configuration not stated), the cytotoxicity at 10 µM was found to be 0.651%.
Take `CCOCC1CN(S(=O)(=O)c2ccccc2)Cc2nccn2C1` (configuration not stated): the cytotoxicity at 10 µM was -112%.
Consider `Cc1cnn(CCNCc2csc(COc3ccccc3)n2)c1`, for which the cytotoxicity at 10 µM turned out to be 1.77%.
For the compound `Cc1cccc(CNC(Cc2ccsc2)c2nc(C)c(C)s2)n1` (configuration not stated), the cytotoxicity at 10 µM is -0.52%.
As for `Cc1ccc(N2CCC3(CCN(Cc4csc(C)n4)C3=O)C2)nn1` (configuration not stated), the cytotoxicity at 10 µM is -111%.
Regarding `CN(C)C(=O)N1CCc2ccc(=O)[nH]c2CC1`, the cytotoxicity at 10 µM worked out at 5.39%.
`CCN(CC)C(C(=O)Nc1ccc2c(c1)CCC(=O)N2)c1ccccc1` (configuration not stated): the cytotoxicity at 10 µM amounted to 7.18%.
With `COc1ccc2c(c1)CCN(CCC(=O)O)CC2`, the cytotoxicity at 10 µM was -9.21%.
Next, `COCCN1CC2(CCC1=O)CCN(Cc1cc(F)ccc1Cl)CC2`: 5.29%; `CCOCc1ccc(NC(=O)N2CCCC2c2nncn2C)cc1` (configuration not stated): 6.53%.
For the compound `O=C(NC1CC1)[C@H]1C[C@H]2OCC[C@H]2N(Cc2cccc3ccccc23)C1`, the cytotoxicity at 10 µM was found to be 2.64%.
On to `COc1cccc(CCC2CCCN(C(=O)c3ccccn3)C2)c1` (configuration not stated), for which the cytotoxicity at 10 µM is -0.237%.
Next, `COc1cc2c(cc1CNCc1cccnc1-n1cccn1)OC(C)C2` (configuration not stated): 4.6%; `CN(C)c1cc(C2CCCN(Cc3cnn(C)c3)C2)ccn1` (configuration not stated): -1.88%; `COCC(=O)N1CCc2c(CNS(C)(=O)=O)n[nH]c2C1`: 4.32%.
In the case of `O=C(c1ncoc1C1CC1)N1CCCN(CCCc2ccccc2)CC1`, the cytotoxicity at 10 µM is -2.78%.
With `CC(NCc1cnc(N2CCN(C)CC2)nc1)c1ccc(F)cc1` (configuration not stated), the cytotoxicity at 10 µM is -5.26%.
For the compound `O=C(c1ccco1)N1CCC12CCN(c1ncc(F)cn1)CC2`, the cytotoxicity at 10 µM was -1.3%.
In the case of `O=C(Nc1nc[nH]n1)c1cc(-c2ccc(F)cc2)n[nH]1`, the cytotoxicity at 10 µM is -5.4%.
`CN(C)Cc1ccccc1Cn1cncc1-c1cnn(C)c1`: the cytotoxicity at 10 µM worked out at 6.16%.
Consider `Cc1cccc(C(=O)N2CCc3ncnc(C4CCOC4)c3CC2)n1` (configuration not stated), for which the cytotoxicity at 10 µM was -69.8%.
`O=C(Cc1ccc2c(c1)CCC2)N1CCCC1Cn1cccn1` (configuration not stated): the cytotoxicity at 10 µM was -139%.
For `Cc1nnc(NCc2ccc(SC(F)F)cc2)o1`, the cytotoxicity at 10 µM stood at 6.48%.
Regarding `NC(=O)C1CCN(C(=O)c2ccc(Sc3ccccn3)cc2)CC1`, the cytotoxicity at 10 µM amounted to 9.48%.
In the case of `Cc1nonc1NC(=O)CCn1cc(Br)ccc1=O`, the cytotoxicity at 10 µM was found to be 0.297%.
Next, `Cc1cccc(=O)n1CCCNc1ncnc2c1CCNCC2`: -9.53%; `CSCCCNC(=O)C1CCC(=O)N(C2CCCC2)C1` (configuration not stated): -11.1%; `CCc1nc(CN(C)CC2CCN(CC(C)O)CC2)no1` (configuration not stated): -10.3%.
With `COc1ccc(C(=O)N2CCCC(n3cc(C)cn3)C2)c(F)c1` (configuration not stated), the cytotoxicity at 10 µM is -10.2%.
As to `c1ccc(OCc2nnn3c2CN(c2ncccn2)CCC3)nc1`, the cytotoxicity at 10 µM amounted to 1.89%.
As to `O=C1CCCc2occ(C(=O)N3CCCC4(CCNC4)C3)c21` (configuration not stated), the cytotoxicity at 10 µM came out at 9.15%.
`O=C(NCC(F)(F)F)C1CSCN1S(=O)(=O)c1ccccc1F` (configuration not stated): the cytotoxicity at 10 µM was -16.3%.
With `O=C1COC2(COCCN(Cc3ccsc3)C2)CN1c1ccoc1` (configuration not stated) the figure was -73.5%; with `Cn1ccc(CN2CCC(OCCc3ccccc3)CC2)cc1=O`, -4.43%.
In the case of `Cc1occc1C(=O)N1CCO[C@H]2[C@@H](Oc3ccccn3)CC[C@@H]21`, the cytotoxicity at 10 µM was found to be 2.37%.
As for `CN(Cc1ccc(C2CC(=O)Nc3n[nH]cc32)o1)S(C)(=O)=O` (configuration not stated), the cytotoxicity at 10 µM is -13.8%.
As to `O=C(Cn1cnc2ccsc2c1=O)c1ccc2c(c1)OCCO2`, the cytotoxicity at 10 µM stood at 3.1%.
`COc1cccc(CN(Cc2ccco2)Cc2[nH]cnc2C)c1`: the cytotoxicity at 10 µM worked out at 3.77%.
Consider `COc1ccc(NCC2(O)CCNCC2)cc1OC`, for which the cytotoxicity at 10 µM came to 6.2%.
Regarding `CCNC(=O)CN1CCc2c(Br)ccc(F)c2C1`, the cytotoxicity at 10 µM came out at 4.34%.
Turning to `CN(Cc1cnn(C)c1)C(=O)C1COc2ccccc2C1` (configuration not stated), the cytotoxicity at 10 µM turned out to be 0.583%.
Next, `Cc1cccc(CN2CCC3(CCN(c4ncccn4)C3)C2=O)c1` (configuration not stated): 1.44%; `CC(C)CC(NCc1ccsc1)c1ccccn1` (configuration not stated): -2.56%; `CCCN1CCC(NC(=O)Nc2ccc(OC)c(OC)c2)CC1`: -13.4%.
With `Cc1noc(COCC(=O)N2CCCCC2c2nccs2)n1` (configuration not stated) the figure was 6.9%.
For `CNC(=O)c1cccc(NC(=O)NC(C)CCc2cccn2C)c1C` (configuration not stated), the cytotoxicity at 10 µM was -1.39%.
`CCCN(CCC)c1ncc(S(=O)(=O)c2ccc(OC)cc2)c(N)n1`: the cytotoxicity at 10 µM came to 7.79%.
As to `CCO[C@@H]1CC[C@H]2[C@H]1OCCN2CCOCc1ccccc1`, the cytotoxicity at 10 µM is -111%.
With `CSC(CNS(C)(=O)=O)c1cccc(Cl)c1` (configuration not stated), the cytotoxicity at 10 µM amounted to 6.27%.
On to `CC(C)(C)C(=O)N1CCCC1(C(=O)N1CCCC1)c1cnccn1` (configuration not stated), for which the cytotoxicity at 10 µM amounted to 4.84%.
Regarding `OC(CN(Cc1ccccc1)Cc1ccon1)c1ccco1` (configuration not stated), the cytotoxicity at 10 µM came to 4.42%.
Regarding `Cc1ccc2nc(C3CCCN3Cc3scnc3C)[nH]c2c1` (configuration not stated), the cytotoxicity at 10 µM was determined as 8.2%.
In the case of `CC(O)c1cccc(N2CCC3(CCC(=O)N(C4CCCC4)C3)CC2)n1` (configuration not stated), the cytotoxicity at 10 µM was -3.56%.
In the case of `Cc1cccc(N2CCC3(CCN(Cc4ccccn4)CC3)CC2)n1`, the cytotoxicity at 10 µM was determined as 4.17%.
In the case of `CCNc1nc2cn(-c3ccc(CC)cc3)c(=O)c-2c[nH]1`, the cytotoxicity at 10 µM is -3.31%.
With `O=C1CSC(c2ccsc2)c2c(n(C3CCOCC3)[nH]c2=O)N1` (configuration not stated) the figure was 9.53%; with `CCc1ncc(C(=O)NC(C)(C)CC)s1`, -0.343%.
On to `COc1ccc(-c2noc([C@@H](C)NS(=O)(=O)CC(C)C)c2C(=O)O)cc1`, for which the cytotoxicity at 10 µM is -5.23%.
`Cn1cnc2c(N3CCOCC3)nc(C3CCNCC3)cc21`: the cytotoxicity at 10 µM turned out to be 2.98%.
For `c1ccc(-n2ccnc2)c(CNCC2CNc3ccnn3C2)c1` (configuration not stated), the cytotoxicity at 10 µM is -8.11%.
Consider `CCCN1C[C@@H]2CC[C@H]1CN(C(=O)Cc1c(C)[nH]c(CC)nc1=O)C2`, for which the cytotoxicity at 10 µM is -0.529%.
With `Cc1oncc1C(=O)N1CCCc2c(C#N)nn(C)c2C1` the figure was -134%; with `CCc1nnsc1C(=O)N1CCCC(c2nc3ccccc3[nH]2)C1` (configuration not stated), 4.52%.
As for `Cc1nnc(N2CCOC(C)(C(=O)NC3CCCC3)C2)c2ccccc12` (configuration not stated), the cytotoxicity at 10 µM was 7.92%.
Consider `Cc1cnn(C2CN(CCOc3cccc(C#N)c3)C2)c1`, for which the cytotoxicity at 10 µM was determined as 5.62%.
Consider `Cc1ccc(CNCC2Cn3nnc(-c4cccc(F)c4)c3CO2)o1` (configuration not stated), for which the cytotoxicity at 10 µM is -0.617%.
With `COCCCNC(=O)Nc1ccc(-n2cncn2)c(C(F)(F)F)c1`, the cytotoxicity at 10 µM is -6.98%.
With `CCc1ccc(O)c(C(=O)N2CCN(CC(=O)N(C)C)CC2)c1`, the cytotoxicity at 10 µM came to 2.8%.
With `CN(C)c1nccc(CNS(=O)(=O)c2ccc(F)c(Cl)c2)n1`, the cytotoxicity at 10 µM is -140%.
